Activity calls are given as the source filed them. The calls are words filed in the database; no cut-off is given here.
Assays:
HEL [1] = experiment: Growth inhibition of HEL cells harboring Val617Phe mutation in JAK2 at 25 uM after 72 hrs by trypan blue exclusion assay; type: functional; conditions: Homo sapiens, read-out: GI
Summary of the method: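 Screening assay of HEL growth inhibition. HEL cells carry JAK2-Val617Phe on both alleles. Each compound was tested at a single final concentration of 25 μM.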

[2] = biological target: Proto-oncogene tyrosine-protein kinase Src (Homo sapiens) (UniProt P12931); experiment: Inhibition of recombinant pp60c-Src autophosphorylation at 25 uM by Western blotting
Summary of the method: (§1)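 Cell-free c-Src kinase assay, with compound tested at 25 μM.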

Raji [3] = experiment: Growth inhibition of human Raji cells possessing […] between c-Myc gene on chromosome 8 and heavy chain locus on chromosome 14 assessed as reduction in cell number at 100 uM after 48 hrs using trypan blue staining by hemocytometry; type: functional, cell-based
Summary of the method: (§2)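 Four lines were compared: HEL (JAK2-Val617Phe on both alleles), CMK (JAK3-Ala572Val), Raji (c-Myc/heavy-chain locus translocation) and BSC-40 (green monkey kidney epithelial, SV-40 large T immortalized). Cells were exposed to compound over 10−9 to 10−4 M, and the read-out was cell number.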

HEL [4] = experiment: Growth inhibition of HEL cells harboring Val617Phe mutation in JAK2 assessed as reduction in cell number at 0.001 to 10 uM after 48 hrs using trypan blue staining by hemocytometry; type: functional, cell-based; conditions: Homo sapiens; summary of the method: as §2
[5] = Inhibition of pathological growth of human hematopoietic progenitor cells isolated from polycythemia vera patient assessed as erythroid colony formation at 2.5 uM after 14 days in absence of erythropoietin; type: functional; conditions: 336 h, read-out: GI
[6] = system: Tyrosine-protein kinase JAK2 (Homo sapiens), O60674 [V617F]; experiment: Inhibition of recombinant JAK2-Val617Phe kinase activity at 25 uM after 30 mins by luminometry
Summary of the method: (§3)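 Cell-free kinase assay. Recombinant JAK2-Val617Phe protein (JH1+JH2) was incubated with increasing inhibitor concentrations. After the kinetic reactions, relative kinase inhibition was determined from the residual ATP level in each reaction.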

[7] = biological target: Proto-oncogene tyrosine-protein kinase Src (Homo sapiens) (UniProt P12931); experiment: Inhibition of recombinant pp60c-Src at 25 uM by Western blotting; summary of the method: as §1
HEL [8] = experiment: Reduction in phospho-JAK2 [pYpY1007/1008] level in HEL cells at 25 uM by […]; type: functional, cell-based; conditions: Homo sapiens, TDE = time-dependent effect
Summary of the method: (§4)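 HEL cells were treated across varying compound concentrations and exposure times. Phospho-JAK2 protein levels were then measured in the cells.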

[9] = Inhibition of pathological growth of human hematopoietic progenitor cells isolated from polycythemia vera patient assessed as erythroid colony formation at 2.5 uM after 14 days in absence of erythropoietin; conditions: 336 h, read-out: GI
CMK [10] = experiment: Growth inhibition of human CMK cells harboring Ala572Val mutation in JAK3 assessed as reduction in cell number at 100 uM after 48 hrs using trypan blue staining by hemocytometry; type: functional, cell-based; summary of the method: as §2
[11] = biological target: Tyrosine-protein kinase JAK2 (Homo sapiens, UniProt O60674, V617F); experiment: (§5) Inhibition of recombinant JAK2-Val617Phe kinase activity after 30 mins by luminometry; summary of the method: as §3
[12] = system: Tyrosine-protein kinase JAK2 (Homo sapiens), O60674 [V617F]; experiment: as §5; summary of the method: as §3
CMK [13] = experiment: Growth inhibition of human CMK cells harboring Ala572Val mutation in JAK3 assessed as reduction in cell number at 0.001 to 10 uM after 48 hrs using trypan blue staining by hemocytometry; type: functional, cell-based; summary of the method: as §2
HEL [14] = experiment: Reduction in phospho-JAK2 [pYpY1007/1008] level in HEL cells after 48 hrs by […]; type: functional, cell-based; conditions: Homo sapiens; summary of the method: as §4
HEL [15] = experiment: Growth inhibition of HEL cells harboring Val617Phe mutation in JAK2 assessed as reduction in cell number at 100 uM after 48 hrs using trypan blue staining by hemocytometry; type: functional, cell-based; conditions: Homo sapiens; summary of the method: as §2
BSC-40 [16] = experiment: Growth inhibition of african green monkey BSC40 cells immortalized with SV40 large T antigen assessed as reduction in cell number at 0.001 to 10 uM after 48 hrs using trypan blue staining by hemocytometry; type: functional, cell-based; conditions: Chlorocebus aethiops; summary of the method: as §2
Raji [17] = experiment: Growth inhibition of human Raji cells possessing […] between c-Myc gene on chromosome 8 and heavy chain locus on chromosome 14 assessed as reduction in cell number at 0.001 to 10 uM after 48 hrs using trypan blue staining by hemocytometry; type: functional, cell-based; summary of the method: as §2
[18] = biological target: Non-receptor tyrosine-protein kinase TYK2 (Homo sapiens) (UniProt P29597); experiment: Inhibition of TYK2 autophosphorylation transfected in mouse embryonic fibroblasts at 25 uM by Western blotting
Summary of the method: (§6)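 TYK2 autophosphorylation was measured within intact cells, with compound present at 25 μM.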

[19] = biological target: Non-receptor tyrosine-protein kinase TYK2 (Homo sapiens) (UniProt P29597); experiment: Inhibition of TYK2 transfected in mouse embryonic fibroblasts at 25 uM by Western blotting; summary of the method: as §6
BSC-40 [20] = experiment: Growth inhibition of african green monkey BSC40 cells immortalized with SV40 large T antigen assessed as reduction in cell number at 100 uM after 48 hrs using trypan blue staining by hemocytometry; type: functional, cell-based; conditions: Chlorocebus aethiops; summary of the method: as §2

Chain of Proto-oncogene tyrosine-protein kinase Src (Homo sapiens) (P12931 2-536 limits assumed): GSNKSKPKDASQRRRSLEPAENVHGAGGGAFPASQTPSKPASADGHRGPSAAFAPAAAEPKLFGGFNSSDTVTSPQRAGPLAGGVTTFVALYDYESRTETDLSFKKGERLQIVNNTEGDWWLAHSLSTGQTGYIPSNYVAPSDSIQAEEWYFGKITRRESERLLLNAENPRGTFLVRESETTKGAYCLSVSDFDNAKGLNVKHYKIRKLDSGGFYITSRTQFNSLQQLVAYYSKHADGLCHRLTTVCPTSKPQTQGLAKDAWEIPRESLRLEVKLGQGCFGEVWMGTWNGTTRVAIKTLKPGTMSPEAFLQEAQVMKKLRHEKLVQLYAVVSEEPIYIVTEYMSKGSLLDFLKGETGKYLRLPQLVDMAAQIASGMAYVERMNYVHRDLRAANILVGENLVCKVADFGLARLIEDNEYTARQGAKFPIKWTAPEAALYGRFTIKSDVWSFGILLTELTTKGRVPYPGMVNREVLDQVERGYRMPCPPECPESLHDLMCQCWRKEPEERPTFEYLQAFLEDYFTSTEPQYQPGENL
Chain of Tyrosine-protein kinase JAK2 (Homo sapiens), O60674 [V617F] (O60674 whole entry V617F): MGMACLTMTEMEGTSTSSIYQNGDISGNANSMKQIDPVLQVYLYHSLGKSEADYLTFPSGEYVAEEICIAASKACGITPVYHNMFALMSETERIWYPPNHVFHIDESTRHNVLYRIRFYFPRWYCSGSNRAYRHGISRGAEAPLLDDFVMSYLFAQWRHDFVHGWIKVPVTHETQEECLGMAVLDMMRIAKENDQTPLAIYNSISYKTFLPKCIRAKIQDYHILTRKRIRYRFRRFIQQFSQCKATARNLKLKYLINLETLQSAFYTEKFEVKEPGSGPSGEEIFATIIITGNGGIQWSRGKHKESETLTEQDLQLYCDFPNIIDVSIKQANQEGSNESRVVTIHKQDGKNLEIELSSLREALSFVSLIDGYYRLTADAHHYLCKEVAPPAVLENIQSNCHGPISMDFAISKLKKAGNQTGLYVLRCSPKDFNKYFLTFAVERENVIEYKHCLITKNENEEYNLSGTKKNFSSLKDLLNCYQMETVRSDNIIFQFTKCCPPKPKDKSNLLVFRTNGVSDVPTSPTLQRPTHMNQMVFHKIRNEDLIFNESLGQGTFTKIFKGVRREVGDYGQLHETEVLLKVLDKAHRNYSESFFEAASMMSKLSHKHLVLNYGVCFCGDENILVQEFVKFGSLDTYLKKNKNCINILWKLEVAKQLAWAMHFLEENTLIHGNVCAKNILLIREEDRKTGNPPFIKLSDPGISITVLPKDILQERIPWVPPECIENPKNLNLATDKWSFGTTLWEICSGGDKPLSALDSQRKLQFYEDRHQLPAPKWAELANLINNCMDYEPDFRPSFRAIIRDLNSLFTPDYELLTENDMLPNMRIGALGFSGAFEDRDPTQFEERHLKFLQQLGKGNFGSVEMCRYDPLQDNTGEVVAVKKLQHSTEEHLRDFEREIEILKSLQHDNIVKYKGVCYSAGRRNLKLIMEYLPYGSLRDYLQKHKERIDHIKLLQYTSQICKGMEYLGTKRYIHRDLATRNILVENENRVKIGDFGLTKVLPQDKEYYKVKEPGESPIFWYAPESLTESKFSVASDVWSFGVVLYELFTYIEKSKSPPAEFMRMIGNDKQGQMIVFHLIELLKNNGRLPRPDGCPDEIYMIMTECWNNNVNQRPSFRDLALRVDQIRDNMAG
Chain of Non-receptor tyrosine-protein kinase TYK2 (Homo sapiens) (P29597 whole entry): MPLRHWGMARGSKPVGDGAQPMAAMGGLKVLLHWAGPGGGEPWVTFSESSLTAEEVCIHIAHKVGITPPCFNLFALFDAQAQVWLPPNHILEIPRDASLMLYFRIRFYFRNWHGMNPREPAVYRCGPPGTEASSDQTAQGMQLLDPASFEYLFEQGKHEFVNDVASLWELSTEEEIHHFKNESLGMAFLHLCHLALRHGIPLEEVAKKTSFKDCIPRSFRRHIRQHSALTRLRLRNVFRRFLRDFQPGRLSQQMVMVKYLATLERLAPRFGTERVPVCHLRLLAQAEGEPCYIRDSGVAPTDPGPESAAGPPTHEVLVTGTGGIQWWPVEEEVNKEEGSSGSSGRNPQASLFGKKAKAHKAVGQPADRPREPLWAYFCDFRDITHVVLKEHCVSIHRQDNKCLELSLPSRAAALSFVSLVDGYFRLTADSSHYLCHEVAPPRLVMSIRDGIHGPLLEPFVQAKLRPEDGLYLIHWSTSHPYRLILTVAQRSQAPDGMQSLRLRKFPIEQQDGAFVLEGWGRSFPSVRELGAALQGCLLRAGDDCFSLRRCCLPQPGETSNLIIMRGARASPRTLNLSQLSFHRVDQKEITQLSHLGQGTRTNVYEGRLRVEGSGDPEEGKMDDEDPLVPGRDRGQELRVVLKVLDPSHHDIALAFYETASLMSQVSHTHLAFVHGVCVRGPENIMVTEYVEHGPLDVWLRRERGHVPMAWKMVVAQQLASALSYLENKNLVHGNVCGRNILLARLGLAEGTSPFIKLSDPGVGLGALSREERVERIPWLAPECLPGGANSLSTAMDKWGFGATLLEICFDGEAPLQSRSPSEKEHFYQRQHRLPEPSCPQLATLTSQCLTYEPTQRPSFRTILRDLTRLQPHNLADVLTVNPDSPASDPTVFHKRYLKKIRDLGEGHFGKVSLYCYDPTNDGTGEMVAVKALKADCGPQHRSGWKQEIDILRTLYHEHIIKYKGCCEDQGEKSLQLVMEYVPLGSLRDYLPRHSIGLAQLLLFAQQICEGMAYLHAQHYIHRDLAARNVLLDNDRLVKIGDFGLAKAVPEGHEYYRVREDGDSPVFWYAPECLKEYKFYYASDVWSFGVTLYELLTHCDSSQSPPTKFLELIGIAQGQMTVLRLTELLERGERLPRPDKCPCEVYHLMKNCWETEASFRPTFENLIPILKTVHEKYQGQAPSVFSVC
Chain of Tyrosine-protein kinase JAK2 (O60674 whole entry V617F): as the sequence (O60674 whole entry V617F) above

Structure (SMILES) | inhibition of growth at 25 µM (HEL [1]) | other results
CCCCCCCCNC(C(=O)c1ccc(Cl)cc1)c1ccc(Cl)cc1 (stereo unspecified) | 7% | 
CC1=CN=C(NCCCCNC2=NC=C(C)/C(=C3/C=CC=CC3=O)N2)N/C1=C1/C=CC=CC1=O | 16% | 
Cc1cc(Cl)ccc1Nc1sc(C(=O)c2cc3cc(Cl)ccc3o2)c(N)c1C#N | 55% | 
O=C(Nc1ccccc1)Nc1ccc2ccccc2c1 | 38% | 
CC(CCc1ccccn1)(CCc1ccccn1)C(=O)c1ccccc1 |  | inhibition [2]: inactive
COc1ccc2nc(NC(=O)Nc3ccc(C)c(NC(=O)Nc4nc5ccc(OC)cc5s4)c3)sc2c1 | 57% | 
O=C1C=Cc2ccccc2/C1=C/N/N=C(\C(=O)c1ccccc1)c1ccccc1 | 27% | 
COc1ccc(-c2n[nH]c(=S)c(-c3ccccc3)c2-c2ccccc2)cc1 | 44% | 
CCCCCCCNC1=C(OCC)C(=O)c2ccccc2C1=O | 24% | 
O=C1C=Cc2ccccc2/C1=C/NNS(=O)(=O)c1cc(Cl)c(Cl)cc1Cl | 51% | 
O/N=C(\c1ccccc1)c1ccc[n+](CCc2ccccc2)c1 | 38% | 
CCc1c(C#N)c(N)c2c(N)c(C(=O)c3ccccc3)sc2c1C | 30% | 
O=C(/C=C(\O)c1ccc(F)cc1)C(=O)/C=C(\O)c1ccc(F)cc1 | 36% | 
NC(CSSCC(N)C(=O)c1ccccc1)C(=O)c1ccccc1 (stereo unspecified) | 30% | 
O=C(/C=C(\C=C\c1ccccc1)c1ccccc1)CC(=O)c1ccccc1 | 11% | 
C/C(CC(=O)c1ccccc1)=N/CCCCC/N=C(\C)CC(=O)c1ccccc1 | 31% | 
O=C(CN1C=C(/C=N/O)C=CC1)C1CCC(C2CCC(C(=O)CN3CCCC(/C=N/O)C3)CC2)CC1 (stereo unspecified) | 8% | 
C/C(CC(=O)c1ccccc1)=N/CCCC/N=C(/C)CC(=O)c1ccccc1 | 19% | 
CCc1[nH]nc(-c2ccc(OC)cc2)c1-c1ccccc1O | 40% | 

Structure (SMILES) | inhibition of growth at 25 µM (HEL [1]) | other results
O=C(c1cccc([N+](=O)[O-])c1)c1c(O)oc2ccccc2c1=O | 40% | 
O=C1C=C(NCCCC2CCCN3CCCCC23)C(=O)c2ccccc21 (stereo unspecified) | 27% | 
O=C(NCCNCCO)c1cccc(Nc2cc(O)c(O)c3ccccc23)c1 | 42% | 
O=[N+]([O-])c1cc(/C=N/NS(=O)(=O)c2cc(Cl)c(Cl)cc2Cl)ccc1Cl | 27% | 
Nc1ccc(C(=O)Nc2ccc3cc(S(=O)(=O)O)cc(O)c3c2)cc1 | 39% | 
NC(=O)c1cc(NC(=O)c2ccc(C(=O)Nc3cc(C(N)=O)cc(C4=NCCN4)c3)cc2)cc(C2=NCCN2)c1 | 10% | 
O=C(Nc1cc(Cl)ccc1Cl)Nc1ccc(Cl)cc1C(=O)c1ccccc1 | 24% | 
CC(C)(C)n1nc(-c2ccc(Cl)cc2)c2c(N)ncnc21 |  | inhibition [2]: Active
O=C(CC(=O)c1ccccc1)CC(O)(/C=C/c1ccccc1)c1ccccc1 (stereo unspecified) | 15% | 
CC/C(=C(/CC)c1ccc(O)c(CN(CC)CC)c1)c1ccc(O)c(CN(CC)CC)c1 | > 99% | growth inhibition (GI) (Raji [3]): Active; inhibition [2]: inactive; growth inhibition (GI) (HEL [4]): Active; inhibition of growth at 2.5 µM [5]: > 50%; inhibition [6]: > 99%; inhibition [7]: inactive; Activity (HEL [8]): tde; inhibition of growth at 2.5 µM [9]: > 50%; growth inhibition (GI) (CMK [10]): Active; IC50 [11]: 60 nM; Activity [12]: Dose-dependent effect; growth inhibition (GI) (CMK [13]): inactive; Activity (HEL [14]): Dose-dependent effect; growth inhibition (GI) (HEL [15]): Active; growth inhibition (GI) (BSC-40 [16]): inactive; growth inhibition (GI) (Raji [17]): inactive; inhibition [18]: inactive; inhibition [19]: inactive; growth inhibition (GI) (BSC-40 [20]): Active
CC(=O)c1cc(Cl)ccc1OCC(O)CNc1ccccc1C(=O)c1ccccc1 (stereo unspecified) | 41% | 
OC1C=C(c2ccccc2)C(c2ccccc2)C(c2ccccc2)C1 (stereo unspecified) | 27% | 
O=C(Nc1ccc(Cc2ccc(NC(=O)Nc3cccc(C4=NCCN4)c3)cc2)cc1)Nc1cccc(C2=NCCN2)c1 | 13% | 
O=C(Nc1ccc(Oc2ccc(NC(=O)Nc3ccc(-c4ccccc4)cc3)cc2)cc1)Nc1ccc(-c2ccccc2)cc1 | 13% | 
Cc1c(O)c2ccccc2c2c1sc(NCCCN(CCO)CCO)[n+]2C | 41% | 
O=P(O)(c1ccc(Cl)cc1)c1ccc(Cl)cc1 | 13% | 
O=C(CC(=O)CC(=O)c1ccccc1)CC(=O)c1ccccc1 | 67% | 
CC(=O)c1c(O)cc(O)cc1-c1cc(=O)c2c(O)ccc(C(C)=O)c2o1 | 42% | 
